Source: ChEMBL document CHEMBL3120116, “Toward synthesis of third-generation spin-labeled podophyllotoxin derivatives using isocyanide multicomponent reactions” (Eur J Med Chem, 2014)

Test system: not listed separately
Assay: Cytotoxicity against human KBVIN cells after 72 hrs by SRB assay
Format: functional, cell-based
Conditions: kbvin
Procedure, shortened: (§1)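 Cells seeded at 3–5 × 10^3 per well in RPMI-1640 with 10% FBS containing graded sample concentrations, exposed 72 h. Attached cells fixed with cold 50% trichloroacetic acid 30 min, stained with 0.04% SRB 30 min, bound dye dissolved in 10 mM Tris-base, absorbance read at 515 nm. Triplicate experiments; IC50 reported. KBvin is a vincristine-selected MDR KB subline.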

Point of comparison: CCCC(OC(=O)C1=CC(C)(C)N([O])C1(C)C)C(=O)N[C@@H]1c2cc3c(cc2[C@@H](c2cc(OC)c(OC)c(OC)c2)[C@H]2C(=O)OC[C@@H]21)OCO3 (stereo partly drawn), IC50 8.88 µM. Against it:
- CCCC(C(=O)N[C@@H]1c2cc3c(cc2[C@@H](c2cc(OC)c(OC)c(OC)c2)[C@H]2C(=O)OC[C@@H]21)OCO3)N(C(=O)C1=CC(C)(C)N([O])C1(C)C)C(C)(C)C (stereo partly drawn) — higher, > 20 µM
- CCCC(OC(=O)C1CC(C)(C)N([O])C(C)(C)C1)C(=O)N[C@@H]1c2cc3c(cc2[C@@H](c2cc(OC)c(OC)c(OC)c2)[C@H]2C(=O)OC[C@@H]21)OCO3 (stereo partly drawn) — within 1.5-fold, 7.96 µM
- CCCC(C(=O)N[C@@H]1c2cc3c(cc2[C@@H](c2cc(OC)c(OC)c(OC)c2)[C@H]2C(=O)OC[C@@H]21)OCO3)N(CCC)C(=O)C1=CC(C)(C)N([O])C1(C)C (stereo partly drawn) — higher, > 20 µM
- CCCC(OC(=O)C1=CC(C)(C)N([O])C(C)(C)C1)C(=O)N[C@@H]1c2cc3c(cc2[C@@H](c2cc(OC)c(OC)c(OC)c2)[C@H]2C(=O)OC[C@@H]21)OCO3 (stereo partly drawn) — within 1.5-fold, 8.35 µM
- CCCC(C(=O)N[C@@H]1c2cc3c(cc2[C@@H](c2cc(OC)c(OC)c(OC)c2)[C@H]2C(=O)OC[C@@H]21)OCO3)N(C(=O)C1=CC(C)(C)N([O])C1(C)C)C1CCCCC1 (stereo partly drawn) — within 1.5-fold, 8.83 µM
- COc1cc([C@@H]2c3cc4c(cc3[C@@H](NC(=O)C3(OC(=O)C5=CC(C)(C)N([O])C5(C)C)CCCCC3)[C@H]3COC(=O)[C@H]23)OCO4)cc(OC)c1OC — 1.5-fold higher, 13.7 µM
- CCCN(C(=O)C1=CC(C)(C)N([O])C1(C)C)C(C(=O)N[C@@H]1c2cc3c(cc2[C@@H](c2cc(OC)c(OC)c(OC)c2)[C@H]2C(=O)OC[C@@H]21)OCO3)c1ccccc1 (stereo partly drawn) — higher, > 20 µM
- CCCC(C(=O)N[C@@H]1c2cc3c(cc2[C@@H](c2cc(OC)c(OC)c(OC)c2)[C@H]2C(=O)OC[C@@H]21)OCO3)N(C(=O)C1=CC(C)(C)N([O])C1(C)C)c1ccccc1 (stereo partly drawn) — within 1.5-fold, 7.47 µM
- COc1cc([C@@H]2c3cc4c(cc3[C@@H](NC(=O)C(OC(=O)C3=CC(C)(C)N([O])C3(C)C)c3ccco3)[C@H]3COC(=O)[C@H]23)OCO4)cc(OC)c1OC (stereo partly drawn) — within 1.5-fold, 7.35 µM
- CCCN(C(=O)C1=CC(C)(C)N([O])C(C)(C)C1)C(C)(C)C(=O)N[C@@H]1c2cc3c(cc2[C@@H](c2cc(OC)c(OC)c(OC)c2)[C@H]2C(=O)OC[C@@H]21)OCO3 — higher, > 20 µM
- COc1cc([C@@H]2c3cc4c(cc3[C@@H](NC(=O)C(Cc3ccccc3)OC(=O)C3=CC(C)(C)N([O])C3(C)C)[C@H]3COC(=O)[C@H]23)OCO4)cc(OC)c1OC (stereo partly drawn) — within 1.5-fold, 7.71 µM

Test system: A549
Assay: Cytotoxicity against human A549 cells after 72 hrs by SRB assay
Format: functional, cell-based
Conditions: not given
Procedure, shortened: as §1

Point of comparison: CCCC(C(=O)N[C@@H]1c2cc3c(cc2[C@@H](c2cc(OC)c(OC)c(OC)c2)[C@H]2C(=O)OC[C@@H]21)OCO3)N(C(=O)C1=CC(C)(C)N([O])C1(C)C)C1CCCCC1 (stereo partly drawn), IC50 8.98 µM. Against it:
- CCCC(OC(=O)C1=CC(C)(C)N([O])C1(C)C)C(=O)N[C@@H]1c2cc3c(cc2[C@@H](c2cc(OC)c(OC)c(OC)c2)[C@H]2C(=O)OC[C@@H]21)OCO3 (stereo partly drawn) — within 1.5-fold, 8.86 µM
- CCCC(C(=O)N[C@@H]1c2cc3c(cc2[C@@H](c2cc(OC)c(OC)c(OC)c2)[C@H]2C(=O)OC[C@@H]21)OCO3)N(C(=O)C1=CC(C)(C)N([O])C1(C)C)C(C)(C)C (stereo partly drawn) — higher, > 20 µM
- CCCC(OC(=O)C1CC(C)(C)N([O])C(C)(C)C1)C(=O)N[C@@H]1c2cc3c(cc2[C@@H](c2cc(OC)c(OC)c(OC)c2)[C@H]2C(=O)OC[C@@H]21)OCO3 (stereo partly drawn) — within 1.5-fold, 8.82 µM
- CCCC(C(=O)N[C@@H]1c2cc3c(cc2[C@@H](c2cc(OC)c(OC)c(OC)c2)[C@H]2C(=O)OC[C@@H]21)OCO3)N(CCC)C(=O)C1=CC(C)(C)N([O])C1(C)C (stereo partly drawn) — higher, > 20 µM
- CCCC(OC(=O)C1=CC(C)(C)N([O])C(C)(C)C1)C(=O)N[C@@H]1c2cc3c(cc2[C@@H](c2cc(OC)c(OC)c(OC)c2)[C@H]2C(=O)OC[C@@H]21)OCO3 (stereo partly drawn) — within 1.5-fold, 9.05 µM
- COc1cc([C@@H]2c3cc4c(cc3[C@@H](NC(=O)C3(OC(=O)C5=CC(C)(C)N([O])C5(C)C)CCCCC3)[C@H]3COC(=O)[C@H]23)OCO4)cc(OC)c1OC — within 1.5-fold, 9.52 µM
- CCCN(C(=O)C1=CC(C)(C)N([O])C1(C)C)C(C(=O)N[C@@H]1c2cc3c(cc2[C@@H](c2cc(OC)c(OC)c(OC)c2)[C@H]2C(=O)OC[C@@H]21)OCO3)c1ccccc1 (stereo partly drawn) — higher, > 20 µM
- CCCC(C(=O)N[C@@H]1c2cc3c(cc2[C@@H](c2cc(OC)c(OC)c(OC)c2)[C@H]2C(=O)OC[C@@H]21)OCO3)N(C(=O)C1=CC(C)(C)N([O])C1(C)C)c1ccccc1 (stereo partly drawn) — within 1.5-fold, 8.4 µM
- COc1cc([C@@H]2c3cc4c(cc3[C@@H](NC(=O)C(OC(=O)C3=CC(C)(C)N([O])C3(C)C)c3ccco3)[C@H]3COC(=O)[C@H]23)OCO4)cc(OC)c1OC (stereo partly drawn) — within 1.5-fold, 7.38 µM
- CCCN(C(=O)C1=CC(C)(C)N([O])C(C)(C)C1)C(C)(C)C(=O)N[C@@H]1c2cc3c(cc2[C@@H](c2cc(OC)c(OC)c(OC)c2)[C@H]2C(=O)OC[C@@H]21)OCO3 — higher, > 20 µM
- COc1cc([C@@H]2c3cc4c(cc3[C@@H](NC(=O)C(Cc3ccccc3)OC(=O)C3=CC(C)(C)N([O])C3(C)C)[C@H]3COC(=O)[C@H]23)OCO4)cc(OC)c1OC (stereo partly drawn) — within 1.5-fold, 7.68 µM

Test system: KB
Assay: Cytotoxicity against human KB cells after 72 hrs by SRB assay
Format: functional, cell-based
Conditions: not given
Procedure, shortened: as §1

Point of comparison: COc1cc([C@@H]2c3cc4c(cc3[C@@H](NC(=O)C3(OC(=O)C5=CC(C)(C)N([O])C5(C)C)CCCCC3)[C@H]3COC(=O)[C@H]23)OCO4)cc(OC)c1OC, IC50 9.24 µM. Against it:
- CCCC(OC(=O)C1=CC(C)(C)N([O])C1(C)C)C(=O)N[C@@H]1c2cc3c(cc2[C@@H](c2cc(OC)c(OC)c(OC)c2)[C@H]2C(=O)OC[C@@H]21)OCO3 (stereo partly drawn) — within 1.5-fold, 7.12 µM
- CCCC(C(=O)N[C@@H]1c2cc3c(cc2[C@@H](c2cc(OC)c(OC)c(OC)c2)[C@H]2C(=O)OC[C@@H]21)OCO3)N(C(=O)C1=CC(C)(C)N([O])C1(C)C)C(C)(C)C (stereo partly drawn) — higher, > 20 µM
- CCCC(OC(=O)C1CC(C)(C)N([O])C(C)(C)C1)C(=O)N[C@@H]1c2cc3c(cc2[C@@H](c2cc(OC)c(OC)c(OC)c2)[C@H]2C(=O)OC[C@@H]21)OCO3 (stereo partly drawn) — within 1.5-fold, 6.58 µM
- CCCC(C(=O)N[C@@H]1c2cc3c(cc2[C@@H](c2cc(OC)c(OC)c(OC)c2)[C@H]2C(=O)OC[C@@H]21)OCO3)N(CCC)C(=O)C1=CC(C)(C)N([O])C1(C)C (stereo partly drawn) — higher, > 20 µM
- CCCC(OC(=O)C1=CC(C)(C)N([O])C(C)(C)C1)C(=O)N[C@@H]1c2cc3c(cc2[C@@H](c2cc(OC)c(OC)c(OC)c2)[C@H]2C(=O)OC[C@@H]21)OCO3 (stereo partly drawn) — within 1.5-fold, 6.88 µM
- CCCC(C(=O)N[C@@H]1c2cc3c(cc2[C@@H](c2cc(OC)c(OC)c(OC)c2)[C@H]2C(=O)OC[C@@H]21)OCO3)N(C(=O)C1=CC(C)(C)N([O])C1(C)C)C1CCCCC1 (stereo partly drawn) — within 1.5-fold, 9.35 µM
- CCCN(C(=O)C1=CC(C)(C)N([O])C1(C)C)C(C(=O)N[C@@H]1c2cc3c(cc2[C@@H](c2cc(OC)c(OC)c(OC)c2)[C@H]2C(=O)OC[C@@H]21)OCO3)c1ccccc1 (stereo partly drawn) — higher, > 20 µM
- CCCC(C(=O)N[C@@H]1c2cc3c(cc2[C@@H](c2cc(OC)c(OC)c(OC)c2)[C@H]2C(=O)OC[C@@H]21)OCO3)N(C(=O)C1=CC(C)(C)N([O])C1(C)C)c1ccccc1 (stereo partly drawn) — within 1.5-fold, 8.49 µM
- COc1cc([C@@H]2c3cc4c(cc3[C@@H](NC(=O)C(OC(=O)C3=CC(C)(C)N([O])C3(C)C)c3ccco3)[C@H]3COC(=O)[C@H]23)OCO4)cc(OC)c1OC (stereo partly drawn) — within 1.5-fold, 7.12 µM
- CCCN(C(=O)C1=CC(C)(C)N([O])C(C)(C)C1)C(C)(C)C(=O)N[C@@H]1c2cc3c(cc2[C@@H](c2cc(OC)c(OC)c(OC)c2)[C@H]2C(=O)OC[C@@H]21)OCO3 — higher, > 20 µM
- COc1cc([C@@H]2c3cc4c(cc3[C@@H](NC(=O)C(Cc3ccccc3)OC(=O)C3=CC(C)(C)N([O])C3(C)C)[C@H]3COC(=O)[C@H]23)OCO4)cc(OC)c1OC (stereo partly drawn) — within 1.5-fold, 6.53 µM

Test system: DU-145
Assay: Cytotoxicity against human DU145 cells after 72 hrs by SRB assay
Format: functional, cell-based
Conditions: not given
Procedure, shortened: as §1

Point of comparison: CCCC(OC(=O)C1=CC(C)(C)N([O])C1(C)C)C(=O)N[C@@H]1c2cc3c(cc2[C@@H](c2cc(OC)c(OC)c(OC)c2)[C@H]2C(=O)OC[C@@H]21)OCO3 (stereo partly drawn), IC50 7.07 µM. Against it:
- CCCC(C(=O)N[C@@H]1c2cc3c(cc2[C@@H](c2cc(OC)c(OC)c(OC)c2)[C@H]2C(=O)OC[C@@H]21)OCO3)N(C(=O)C1=CC(C)(C)N([O])C1(C)C)C(C)(C)C (stereo partly drawn) — higher, > 20 µM
- CCCC(OC(=O)C1CC(C)(C)N([O])C(C)(C)C1)C(=O)N[C@@H]1c2cc3c(cc2[C@@H](c2cc(OC)c(OC)c(OC)c2)[C@H]2C(=O)OC[C@@H]21)OCO3 (stereo partly drawn) — within 1.5-fold, 7.13 µM
- CCCC(C(=O)N[C@@H]1c2cc3c(cc2[C@@H](c2cc(OC)c(OC)c(OC)c2)[C@H]2C(=O)OC[C@@H]21)OCO3)N(CCC)C(=O)C1=CC(C)(C)N([O])C1(C)C (stereo partly drawn) — higher, > 20 µM
- CCCC(OC(=O)C1=CC(C)(C)N([O])C(C)(C)C1)C(=O)N[C@@H]1c2cc3c(cc2[C@@H](c2cc(OC)c(OC)c(OC)c2)[C@H]2C(=O)OC[C@@H]21)OCO3 (stereo partly drawn) — within 1.5-fold, 7.27 µM
- CCCC(C(=O)N[C@@H]1c2cc3c(cc2[C@@H](c2cc(OC)c(OC)c(OC)c2)[C@H]2C(=O)OC[C@@H]21)OCO3)N(C(=O)C1=CC(C)(C)N([O])C1(C)C)C1CCCCC1 (stereo partly drawn) — 1.6-fold higher, 11 µM
- COc1cc([C@@H]2c3cc4c(cc3[C@@H](NC(=O)C3(OC(=O)C5=CC(C)(C)N([O])C5(C)C)CCCCC3)[C@H]3COC(=O)[C@H]23)OCO4)cc(OC)c1OC — within 1.5-fold, 8.74 µM
- CCCN(C(=O)C1=CC(C)(C)N([O])C1(C)C)C(C(=O)N[C@@H]1c2cc3c(cc2[C@@H](c2cc(OC)c(OC)c(OC)c2)[C@H]2C(=O)OC[C@@H]21)OCO3)c1ccccc1 (stereo partly drawn) — higher, > 20 µM
- CCCC(C(=O)N[C@@H]1c2cc3c(cc2[C@@H](c2cc(OC)c(OC)c(OC)c2)[C@H]2C(=O)OC[C@@H]21)OCO3)N(C(=O)C1=CC(C)(C)N([O])C1(C)C)c1ccccc1 (stereo partly drawn) — within 1.5-fold, 9.78 µM
- COc1cc([C@@H]2c3cc4c(cc3[C@@H](NC(=O)C(OC(=O)C3=CC(C)(C)N([O])C3(C)C)c3ccco3)[C@H]3COC(=O)[C@H]23)OCO4)cc(OC)c1OC (stereo partly drawn) — within 1.5-fold, 6.55 µM
- CCCN(C(=O)C1=CC(C)(C)N([O])C(C)(C)C1)C(C)(C)C(=O)N[C@@H]1c2cc3c(cc2[C@@H](c2cc(OC)c(OC)c(OC)c2)[C@H]2C(=O)OC[C@@H]21)OCO3 — higher, > 20 µM
- COc1cc([C@@H]2c3cc4c(cc3[C@@H](NC(=O)C(Cc3ccccc3)OC(=O)C3=CC(C)(C)N([O])C3(C)C)[C@H]3COC(=O)[C@H]23)OCO4)cc(OC)c1OC (stereo partly drawn) — within 1.5-fold, 6.82 µM
